MEKK2mut PB1 HTS – signal of MEK5 binding to mutant human MEKK2 PB1 domain. percent response, % at 10 µM. bead flow cytometry, Alexa488-MEK5 binding to MEKK2 mutant. 290,000 tested, 0.35% active; in the data active = percent response above about 24%, passing the limit was not always enough
Pemphigus Ab inh – human desmoglein-3 autoantibody binding inhibition; P32926; DSG3-coupled beads, scFv-anti-DSG3-GFP binding, flow cytometry; active compounds read low; binding (percent of control), % at 10 µM; 310,000 tested, 0.48% active; AID 588358;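 active = binding more than 3 SD below its plate's average and above zero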;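 also: hits lower antibody fragment binding to DSG3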
MEKK3 PB1 HTS – modulators (inhibitors or enhancers) of MEK5 binding to human MEKK3 PB1 domain; binding response (% of control), % at 10 µM; bead-based flow cytometry, Alexa488-MEK5 binding to MEKK3; actives lie on both sides; 0 = blocked by unlabeled MEK5, 100 = vehicle; Q99759; 290,000 tested, 1.4% active;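 active = binding response more than 3 SD above or below the average of its plate-row segment, actives on both sides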;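 also: Alexa488 bead fluorescence after subtracting the streptavidin-only scavenger bead signal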
MEKK2 WT-MEK5 – raises or lowers MEK5 binding to wildtype human MEKK2 PB1 domain. Q9Y2U5. bead flow cytometry, Alexa488-MEK5 binding to MEKK2 WT; actives lie on both sides. binding response (% of control), % at 10 µM. 290,000 tested, 1.1% active. AID 1531; in the data active = binding response below about 67% or above about 130%
Apaf-1 inh – human Apaf-1 inhibition | reconstituted apoptosome caspase-3 activity, DEVD-Rh110 fluorescence | inhibition, % at 20 µM | 330,000 tested, 0.71% active | AID 489030 | O14727; active = inhibition of at least 40% at 20 µM
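Medium: Hepes buffer, pH 7.5 / System: biochemical Apaf-1 apoptosome reconstitution / Measured by: Rh110 fluorescence, excitation 480 nm, emission 540 nm / Times: compound with Apaf-1, dATP, procaspase-3 30 min, then 50 min reaction, room temperature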
UBC13 polyUb – inhibitors of human UBC13 polyubiquitin chain formation; TR-FRET; inhibition, % at 20 µM; 330,000 tested, 0.47% active; AID 485273; P61088; in the data active = inhibition above about 45%, passing the limit was not always enough
Target sequence (P61088 whole entry, looked up): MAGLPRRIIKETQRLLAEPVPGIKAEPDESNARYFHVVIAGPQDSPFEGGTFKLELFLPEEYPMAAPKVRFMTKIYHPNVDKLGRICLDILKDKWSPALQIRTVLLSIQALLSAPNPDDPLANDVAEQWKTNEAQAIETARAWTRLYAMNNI
MEKK2wt confirm – raises or lowers MEK5 binding to wildtype human MEKK2, retest. shares compounds with MEKK3 PB1 HTS. bead flow cytometry, Alexa488-MEK5 binding to MEKK2 WT; actives lie on both sides. binding response (% of control), % at 10 µM. 5,900 tested, 2.4% active; in the data active = binding response below about 16% or above about 210%; inactive = in between
MEKK2mut-MEK5 – signal of MEK5 binding to mutant human MEKK2, retest; shares compounds with MEKK3 PB1 HTS; 5,900 tested, 2% active; percent response, % at 10 µM; bead flow cytometry, Alexa488-MEK5 binding to MEKK2 mutant; in the data active = percent response mostly above about 71%, no sharp cut-off; inactive = mostly below about 38%;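 also: higher means compound restores mutant binding toward wildtype level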
MEKK3 confirm – confirmation of inhibitors of MEK5 binding to human MEKK3; 5,900 tested, 1.8% active; bead flow cytometry, Alexa488-MEK5 binding to MEKK3; active compounds read low; binding response (% of control), % at 10 µM; shares compounds with MEKK3 PB1 HTS;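 active = binding response below 72% of control, or above a set upper limit, though filed actives all read lower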;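 also: lower values mean stronger disruption of MEK5 binding to MEKK3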
Hits are given with their value; i = inactive; nt = no result shown; [ ] = remark or other dose. A selection: hits, their analogues and other compounds. The true share with any hit is near 3.2%.

SMILES	MEKK2mut PB1 HTS	Pemphigus Ab inh	MEKK3 PB1 HTS	MEKK2 WT-MEK5	Apaf-1 inh	UBC13 polyUb	MEKK2wt confirm	MEKK2mut-MEK5	MEKK3 confirm
Cc1c(CN(C)C)c2c(n1Cc1ccccc1)C(=O)c1ccc(Br)cc1-2	i	nt	i	139	i	i	i	i	i
CCOC(=O)c1ccc(NS(=O)(=O)c2c(C)n[nH]c2C)cc1	nt	i	nt	nt	i	i	nt	nt	nt
Cc1ccc(C(=O)CC(C(=O)O)n2cncn2)cc1 (stereo not drawn)	i	i	i	i	i	i	nt	nt	nt
CN(C)c1ccc(N/C=C/C(=O)c2ccccc2)cc1	i	i	i	i	i	i	nt	nt	nt
CCOc1ccc(N2CC(C(=O)Nc3ccccn3)CC2=O)cc1 (stereo not drawn)	i	i	i	i	i	i	nt	nt	nt
Cc1ccc(S(=O)(=O)n2c3ccc(Cl)cc3c3nc(C)sc32)cc1	i	i	150	i	nt	nt	i	i	i
CCOC(=O)c1c(-c2ccccc2)oc2ccc(OCC(=O)NNC(=O)CCC(=O)O)cc12	i	i	5.0[inhibitor]	9.0[inhibitor]	i	i	i	i	i
CCN(CC)CC(=O)NN(Cc1ccccc1)c1ccccc1	i	nt	i	i	i	i	nt	nt	nt
O=C(COc1ccc(Br)cc1)Nc1cc(S(=O)(=O)N2CCCCC2)ccc1N1CCCCC1	i	i	139	i	i	i	i	i	i
Nc1cc(N2CCOCC2)c(Cl)cc1[N+](=O)[O-]	i	nt	73[inhibitor]	i	i	i	i	i	i
Cc1ccc(-c2nnnn2-c2ccc(C)cc2)cc1	i	i	2.0[inhibitor]	1.0[inhibitor]	i	i	i	i	i
Cc1ccccc1OCC(=O)OCC(=O)NC1CCCCCC1	nt	i	nt	nt	i	i	nt	nt	nt
COc1ccccc1NC(=O)CSc1nnc2ccc(-c3cccnc3)nn12	190.0	i	i	i	i	i	i	i	i
CC(=O)N1CCC(C(=O)Nc2ccc(S(=O)(=O)NCCc3ccccc3)cc2)CC1	i	i	i	i	i	i	nt	nt	nt
CCOc1ccc(/C=C/c2nc(C#N)c(NCCCOC)o2)cc1	i	i	i	i	i	i	nt	nt	nt
O=C(c1ccoc1)N1CCC2(CC1)Oc1ccc(Cl)cc1C(=O)C21CC(c2cccnc2)=NO1 (stereo not drawn)	i	i	i	i	i	i	nt	nt	nt
S=c1[nH]nc(-c2cc(-c3ccccc3)n[nH]2)n1/N=C/c1ccccc1	i	i	i	i	i	i	nt	nt	nt
CNC(=O)C[C@H]1C(=O)N(c2ccccc2)C[C@@H]1C	nt	i	nt	nt	nt	nt	nt	nt	nt
O=C(CCCCCN1C(=O)c2ccccc2C1=O)Nc1ccc(F)cc1	i	i	131	i	i	i	i	i	i
COc1ccc(CNC(=O)C2CCCN(S(=O)(=O)c3ccc4c(c3)C(C)(C)C(=O)N4C)C2)cc1 (stereo not drawn)	i	i	2.0[inhibitor]	0.0[inhibitor]	i	i	i	i	i
Cc1ccc(S(=O)(=O)N2CCCC2)cc1C(=O)Nc1ccc(-n2cnnn2)cc1	nt	i	nt	nt	i	i	nt	nt	nt
CN1CCN(CC(=O)N2c3ccccc3C(C)(c3ccc(Cl)cc3)CC2(C)C)CC1 (stereo not drawn)	27	i	i	i	i	i	i	i	i
CCN(C[C@H]1N[C@@](C)(C(=O)OC)[C@H]2C(=O)N(C)C(=O)[C@@H]12)C(=O)COc1ccccc1	nt	i	nt	nt	i	i	nt	nt	nt
Cc1ccccc1NC(NC(=O)c1cccnc1)C(Cl)(Cl)Cl (stereo not drawn)	i	i	132	i	i	i	i	i	i
CC(=O)N1c2ccc(S(=O)(=O)N3CCCC(C(=O)N4CCCC(C)C4)C3)cc2CC1C (stereo not drawn)	i	i	i	i	i	i	nt	nt	nt
SMILES	MEKK2mut PB1 HTS	Pemphigus Ab inh	MEKK3 PB1 HTS	MEKK2 WT-MEK5	Apaf-1 inh	UBC13 polyUb	MEKK2wt confirm	MEKK2mut-MEK5	MEKK3 confirm
CC(/C=N/Nc1ncc(C)c(=O)[nH]1)=C\c1ccccc1	i	i	140.0	i	i	i	i	i	i
COc1ccc(NC(=O)c2[nH]c(C)c(C(C)=O)c2C)cc1S(=O)(=O)N1CCOCC1	i	nt	129	i	i	i	i	i	i
Cc1cccc2cc(CN(Cc3ccccc3)C(=O)N(C)C)c(=O)[nH]c12	i	i	127.0	i	i	i	i	i	i
CSC(=NC#N)N1CCN(C(=NC#N)SC)CC1	i	i	2.0[inhibitor]	1.0[inhibitor]	i	i	i	i	i
Cc1nn(-c2ccccc2)c(Cl)c1CN(C(=O)CCl)c1ccc(Cl)cc1	i	i	145	i	nt	nt	i	i	i
CCOC(=O)c1ccc(NC(=O)c2nc[nH]c2C(=O)NCCCNC(=O)c2[nH]cnc2C(=O)Nc2ccc(C(=O)OCC)cc2)cc1	nt	i	nt	nt	i	i	nt	nt	nt
COc1ccc(C2=NN(S(C)(=O)=O)C(c3ccc4nccnc4c3)C2)cc1 (stereo not drawn)	i	i	1.0[inhibitor]	nt	i	i	i	i	i
N#C/C(=C\c1ccccc1[N+](=O)[O-])C(=O)NC1CCCCC1	i	i	40[inhibitor]	47[inhibitor]	i	i	i	i	i
Cc1cccc(NS(=O)(=O)c2c(C)n[nH]c2C)c1	i	i	81[inhibitor]	i	i	i	i	i	i
COc1ccc(CNC(=O)C2CCN(S(=O)(=O)c3ccc4c(c3)C(C)(C)C(=O)N4C)CC2)cc1	i	i	i	i	i	i	nt	nt	nt
